Experimental data taken from ChEMBL document CHEMBL3593245 (J Med Chem, 2015).
pIC50: −log10 of the molar value. In brackets after ≈: the same amount, converted by molar mass.

What was measured:
[1] = target: T1, Rap guanine nucleotide exchange factor 4 (Mus musculus, UniProt Q9EQZ6); test: Displacement of 8-NBD-cAMP from mouse recombinant EPAC2 by fluorescence assay; conditions: for pIC50: read-out: IC50
T1 sequence (Q9EQZ6 whole entry): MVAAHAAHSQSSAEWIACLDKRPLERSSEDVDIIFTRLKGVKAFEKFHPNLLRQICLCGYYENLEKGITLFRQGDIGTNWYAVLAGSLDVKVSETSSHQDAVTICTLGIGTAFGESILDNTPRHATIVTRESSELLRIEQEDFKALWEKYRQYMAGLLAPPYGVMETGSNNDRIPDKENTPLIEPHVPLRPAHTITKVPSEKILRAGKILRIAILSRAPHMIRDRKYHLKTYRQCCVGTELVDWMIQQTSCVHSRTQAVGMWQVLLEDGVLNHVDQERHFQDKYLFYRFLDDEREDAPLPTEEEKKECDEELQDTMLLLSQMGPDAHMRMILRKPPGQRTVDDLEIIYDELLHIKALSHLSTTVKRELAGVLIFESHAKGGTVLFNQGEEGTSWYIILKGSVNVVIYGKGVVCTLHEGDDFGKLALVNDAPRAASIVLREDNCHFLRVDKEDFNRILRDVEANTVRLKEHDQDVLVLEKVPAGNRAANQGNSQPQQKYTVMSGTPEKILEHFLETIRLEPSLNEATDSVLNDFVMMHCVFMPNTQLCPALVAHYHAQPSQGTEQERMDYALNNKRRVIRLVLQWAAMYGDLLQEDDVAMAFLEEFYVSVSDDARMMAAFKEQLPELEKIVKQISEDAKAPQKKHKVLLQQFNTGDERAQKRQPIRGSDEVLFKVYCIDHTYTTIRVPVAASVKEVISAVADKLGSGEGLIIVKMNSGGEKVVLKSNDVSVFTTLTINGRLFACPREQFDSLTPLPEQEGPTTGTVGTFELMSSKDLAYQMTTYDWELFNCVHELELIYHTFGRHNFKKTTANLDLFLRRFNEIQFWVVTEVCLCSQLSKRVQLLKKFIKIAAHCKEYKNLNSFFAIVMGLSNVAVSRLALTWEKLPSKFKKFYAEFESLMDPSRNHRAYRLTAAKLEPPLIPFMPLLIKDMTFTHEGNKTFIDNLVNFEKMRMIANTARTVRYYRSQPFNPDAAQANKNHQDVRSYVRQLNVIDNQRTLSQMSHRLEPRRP

[2] = target: T2, Rap guanine nucleotide exchange factor 4 (Mus musculus) (UniProt Q9EQZ6); test: Ratio of cAMP IC50 to compound IC50 for displacement of 8-NBD-cAMP from mouse recombinant EPAC2 by fluorescence assay
T2 sequence (whole entry): T1 sequence (Q9EQZ6 whole entry)

[3] = target: T3, Rap guanine nucleotide exchange factor 3 (Homo sapiens, UniProt O95398); test: Antagonist activity at human recombinant EPAC1 assessed as inhibition of Rap1b-bGDP exchange activity
T3 sequence (O95398 whole entry): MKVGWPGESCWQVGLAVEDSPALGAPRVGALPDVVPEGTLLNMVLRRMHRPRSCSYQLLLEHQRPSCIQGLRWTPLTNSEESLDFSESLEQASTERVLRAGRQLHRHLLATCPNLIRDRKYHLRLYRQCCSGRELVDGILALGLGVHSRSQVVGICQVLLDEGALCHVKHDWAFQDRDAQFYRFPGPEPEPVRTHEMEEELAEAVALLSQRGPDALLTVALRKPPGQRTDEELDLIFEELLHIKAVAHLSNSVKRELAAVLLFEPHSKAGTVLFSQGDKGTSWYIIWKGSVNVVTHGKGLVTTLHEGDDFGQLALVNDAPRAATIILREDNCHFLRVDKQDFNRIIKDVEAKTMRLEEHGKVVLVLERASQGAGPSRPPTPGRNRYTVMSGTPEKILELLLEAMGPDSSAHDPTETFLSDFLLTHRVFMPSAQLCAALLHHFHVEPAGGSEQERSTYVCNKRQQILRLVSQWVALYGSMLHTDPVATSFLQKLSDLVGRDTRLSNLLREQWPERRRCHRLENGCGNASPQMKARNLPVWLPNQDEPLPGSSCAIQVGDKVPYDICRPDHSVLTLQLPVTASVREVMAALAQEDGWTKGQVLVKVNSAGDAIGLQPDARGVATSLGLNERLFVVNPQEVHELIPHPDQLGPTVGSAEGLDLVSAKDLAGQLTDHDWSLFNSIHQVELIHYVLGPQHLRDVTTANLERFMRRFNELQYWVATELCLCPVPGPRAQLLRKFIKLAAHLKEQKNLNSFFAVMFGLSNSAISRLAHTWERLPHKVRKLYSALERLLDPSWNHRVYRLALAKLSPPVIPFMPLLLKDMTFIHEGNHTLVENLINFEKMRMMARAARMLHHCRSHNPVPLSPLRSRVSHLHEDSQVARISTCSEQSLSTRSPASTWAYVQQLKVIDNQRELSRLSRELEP

[4] = […] solubility of the compound in water after 24 hrs by HPLC analysis; assay type: physicochemical; conditions: for solubility: buffer, 24 h
[5] = […] solubility of the compound in ethanol after 24 hrs by HPLC analysis; assay type: physicochemical
Summary of the method: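 10–15 mg of solid added to 0.1–0.6 mL ethanol, shaken 24 h at 25 °C, then centrifuged and filtered. Supernatant (5 μL) injected on C18 reverse-phase HPLC with UV detection at 270 and 254 nm. Quantified by one-point calibration against standards of known concentration.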

[6] = target: T3, Rap guanine nucleotide exchange factor 3; test: Antagonist activity at EPAC1 (unknown origin) assessed as cAMP-induced guanine nucleotide exchange factor activity

IC50 [1] | SMILES | pIC50 [1] | Ratio IC50 [2] | pIC50 [3] | also measured
 | CC(C)(C)c1cc(C(=O)/C(C#N)=N/Nc2cc(F)cc(F)c2)no1 | 5.28 | 6 |  | 
 | CC(C)(C)c1cc(C(=O)/C(C#N)=N/Nc2cc(F)cc(Cl)c2)no1 | 5.60 | 12.8 | 4.94 | 
 | CC(C)(C)c1cc(C(=O)/C(C#N)=N/Nc2ccc(Cl)cc2)no1 |  | 1.2 |  | 
Not Active | CC(C)(C)c1cc(NC(=O)/C(C#N)=N/Nc2cccc(Cl)c2)no1 |  |  |  | 
 | CC(C)(C)c1cc(C(=O)/C(C#N)=N/Nc2ccc(Cl)c(C(F)(F)F)c2)no1 |  |  | 5.01 | 
 | CC(C)(C)c1cc(C(=O)/C(C#N)=N/Nc2cccc([N+](=O)[O-])c2)no1 | 4.50 | 1 |  | 
 | CC(C)(C)c1cc(C(=O)/C(C#N)=N/Nc2ccc(F)c(Cl)c2)no1 | 5.57 | 11.9 | 5.11 | solubility [4]: 0.2368 mM (≈ 82.6 µg/mL); solubility at 24 h [5]: 23.5 mM (≈ 8200 µg/mL)
 | CC(C)(C)c1cc(C(=O)/C(C#N)=N/Nc2cc(C(F)(F)F)cc(C(F)(F)F)c2)no1 | 5.19 |  | 5.24 | solubility [4]: 0.968 mM (≈ 418 µg/mL); solubility at 24 h [5]: > 347 mM
 | CC(C)(C)c1cc(C(=O)/C(C#N)=N/Nc2cc(Cl)ccc2Cl)no1 |  | 4.4 |  | 
Not Active | CC(C)(C)c1cc(NC(=O)c2cccc(Cl)c2)no1 |  |  |  | 
Not Active | Cc1cc(NC(=O)/C(C#N)=N/Nc2cccc(Cl)c2)no1 |  |  |  | 
 | CCOC(=O)c1cccc(N/N=C(\C#N)C(=O)c2cc(C(C)(C)C)on2)c1 | 4.15 |  |  | 
Not Active | CC(C)(C)c1cc(C(=O)N/N=C/c2cccc(Cl)c2)no1 |  |  |  | 
Not Active | CC(=O)c1cccc(N/N=C(\C#N)C(=O)c2cc(C(C)(C)C)on2)c1 |  |  |  | 
Not Active | Cc1cc(C(=O)/C(C#N)=N/Nc2cccc(Cl)c2)no1 |  |  |  | 
 | CC(C)(C)c1cc(C(=O)/C(C#N)=N/Nc2ccc(Cl)c(Cl)c2)no1 |  | 10.7 |  | 
Not Active | CC(C)(C)c1cc(NC(=O)Nc2cccc(Cl)c2)no1 |  |  |  | 
 | CC(C)(C)c1cc(C(=O)/C(C#N)=N/Nc2ccc(C(F)(F)F)c(Cl)c2)no1 |  |  | 5.37 | 
Not Active | CC(C)(C)c1cc(C(=O)Nc2cccc(Cl)c2)no1 |  |  |  | 

IC50 [1] | SMILES | pIC50 [1] | Ratio IC50 [2] | pIC50 [3] | also measured
 | N#C/C(=N\Nc1cc(Cl)cc(Cl)c1)C(=O)c1cc(C2CCCCC2)on1 |  |  | 5.59 | 
 | CC(C)(C)c1cc(C(=O)/C(C#N)=N/Nc2cc(Cl)c(Cl)c(Cl)c2)no1 | 6.05 |  | 5.62 | solubility [4]: 0.0318 mM (≈ 12.7 µg/mL); solubility at 24 h [5]: 10.9 mM (≈ 4360 µg/mL)
Not Active | CC(C)(C)c1cc(C(=O)/C(C#N)=N/Nc2cccc(CO)c2)no1 |  |  |  | 
 | CC(C)(C)c1cc(C(=O)/C(C#N)=N/Nc2cccc(C#N)c2)no1 | 4.17 |  |  | 
 | CC(C)(C)c1cc(C(=O)/C(C#N)=N/Nc2cccc(Cl)c2)no1 |  |  | 4.97 | solubility at 24 h ([4]; water): 0.018 mM (≈ 5.95 µg/mL); solubility at 24 h [5]: 45.3 mM (≈ 15000 µg/mL); pIC50 [6]: 4.97
 | CC(C)(C)c1cc(C(=O)/C(C#N)=N/Nc2cc(F)c(F)c(F)c2)no1 |  |  | 5.05 | solubility [4]: 0.216 mM (≈ 75.7 µg/mL); solubility at 24 h [5]: 81.6 mM (≈ 28600 µg/mL)
Not Active | COc1cccc(N/N=C(\C#N)C(=O)c2cc(C(C)(C)C)on2)c1 |  |  |  | 
 | N#C/C(=N\Nc1cccc(Cl)c1)C(=O)c1cc(C2CCCCC2)on1 | 4.95 | 2.8 |  | 
 | N#C/C(=N\Nc1cccc(Cl)c1)C(=O)c1cc(C2CC2)on1 | 4.22 |  |  | 
Not Active | CC(C)(C)c1cc(-c2n[nH]c(N)c2/N=N/c2cccc(Cl)c2)no1 |  |  |  | 
 | CC(C)(C)c1cc(C(=O)/C(C#N)=N/Nc2cc(Cl)cc(C(F)(F)F)c2)no1 | 5.80 |  | 5.24 | solubility at 24 h [5]: 36.6 mM (≈ 14600 µg/mL)
 | CC(C)(C)c1cc(C(=O)/C(C#N)=N/Nc2cc(Cl)cc(Cl)c2)no1 |  | 16.8 |  | 
 | N#C/C(=N\Nc1cc(Cl)c(Cl)c(Cl)c1)C(=O)c1cc(C2CC2)on1 |  |  | 5.39 | 
 | CC(C)(C)c1cc(C(=O)/C(C#N)=N/Nc2cccc(Cl)c2Cl)no1 |  | 0.9 |  | 
 | CC(C)(C)c1cc(C(=O)/C(C#N)=N/Nc2ccccc2)no1 |  | 0.5 |  | 
Not Active | N#C/C(=N\Nc1cc(Cl)c(Cl)c(Cl)c1)C(=O)c1cc(-c2ccccc2)on1 |  |  |  | 
 | CC(C)(C)c1cc(C(=O)/C(C#N)=N/Nc2ccc(Cl)c(F)c2)no1 | 5.37 | 7.4 |  | 
 | CC(C)(C)c1cc(C(=O)/C(C#N)=N/Nc2ccccc2Cl)no1 |  | 1.1 |  | 
 | N#C/C(=N\Nc1cc(Cl)c(Cl)c(Cl)c1)C(=O)c1cc(C2CCCCC2)on1 |  |  | 5.40 | solubility [4]: 0.0237 mM (≈ 10.1 µg/mL); solubility at 24 h [5]: 8.5 mM (≈ 3620 µg/mL)

SMILES | IC50 [1] | pIC50 [1] | Ratio IC50 [2] | pIC50 [3] | also measured
N#C/C(=N\Nc1cccc(Cl)c1)C(=O)c1cc(-c2ccccc2)on1 | Not Active |  |  |  | 
